ChEMBL document CHEMBL1649143, “In vitro activities of fluconazole and voriconazole against clinical isolates of Candida spp. determined by disk diffusion testing in Turin, Italy” (2009)
Values after ≈ are worked out from the molar mass of the structure shown.

Tests used:
Candida tropicalis [1] = assay: Antifungal activity against Candida tropicalis assessed as percent susceptible isolates at 1 ug/disc by CLSI M44-A disk diffusion method; assay type: functional
Procedure, shortened: (§1)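 Agar disk diffusion per CLSI M44-A on clinical Candida isolates collected in Turin, Italy; 1,024 isolates tested in total. Each isolate was classed as susceptible (S), susceptible-dose dependent (SDD) or resistant (R), and the percentage of isolates per species in each category was reported.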

Cyberlindnera jadinii = assay: Antifungal against Candida utilis assessed as percent susceptible isolates at 1 ug/disc by CLSI M44-A disk diffusion method; assay type: functional; procedure, shortened: as §1
Candida albicans [2] = assay: Antifungal activity against Candida albicans by reference dilution method; assay type: functional
Nakaseomyces glabratus [3] = assay: Antifungal activity against Candida glabrata assessed as percent resistant isolates at 1 ug/disc by CLSI M44-A disk diffusion method; assay type: functional; procedure, shortened: as §1
[4] = Antifungal activity against Candida membranifaciens assessed as percent susceptible isolates at 1 ug/disc by CLSI M44-A disk diffusion method; assay type: functional; procedure, shortened: as §1
Pichia norvegensis [5] = assay: Antifungal activity against Candida norvegensis assessed as percent dose dependent percent susceptible isolates at 1 ug/disc by CLSI M44-A disk diffusion method; assay type: functional; procedure, shortened: as §1
Candida tropicalis [6] = assay: Antifungal activity against Candida tropicalis assessed as dose dependent percent susceptible isolates at 1 ug/disc by CLSI M44-A disk diffusion method; assay type: functional; procedure, shortened: as §1
Pichia fermentans = assay: Antifungal activity against Candida lambica assessed as percent susceptible isolates at 1 ug/disc by CLSI M44-A disk diffusion method; assay type: functional; procedure, shortened: as §1
Nakaseomyces glabratus [7] = assay: Antifungal activity against Candida glabrata by reference dilution method; assay type: functional
Kluyveromyces marxianus [8] = assay: Antifungal activity against Candida kefyr assessed as percent susceptible isolates at 1 ug/disc by CLSI M44-A disk diffusion method; assay type: functional; procedure, shortened: as §1
[9] = Antifungal activity against Candida humicola assessed as percent susceptible isolates at 1 ug/disc by CLSI M44-A disk diffusion method; assay type: functional; procedure, shortened: as §1
[Candida] intermedia = Antifungal activity against Candida intermedia assessed as percent susceptible isolates at 1 ug/disc by CLSI M44-A disk diffusion method; assay type: functional, Sungouiella intermedia; procedure, shortened: as §1
Clavispora lusitaniae = assay: Antifungal activity against Candida lusitaniae assessed as percent susceptible isolates at 1 ug/disc by CLSI M44-A disk diffusion method; assay type: functional; procedure, shortened: as §1
Diutina rugosa = assay: Antifungal activity against Candida rugosa assessed as percent susceptible isolates at 1 ug/disc by CLSI M44-A disk diffusion method; assay type: functional; procedure, shortened: as §1
Candida parapsilosis [10] = assay: Antifungal activity against Candida parapsilosis by reference dilution method; assay type: functional; settings: Lodderomyces parapsilosis
Pichia kudriavzevii [11] = assay: Antifungal activity against Candida krusei assessed as percent susceptible isolates at 1 ug/disc by CLSI M44-A disk diffusion method; assay type: functional; procedure, shortened: as §1
Candida parapsilosis [12] = assay: Antifungal activity against Candida parapsilosis assessed as percent susceptible isolates at 1 ug/disc by CLSI M44-A disk diffusion method; assay type: functional; procedure, shortened: as §1
Pichia kudriavzevii [13] = assay: Antifungal activity against Candida krusei by reference dilution method; assay type: functional
Pichia kudriavzevii [14] = assay: Antifungal activity against Candida krusei assessed as dose dependent percent susceptible isolates at 1 ug/disc by CLSI M44-A disk diffusion method; assay type: functional; procedure, shortened: as §1
Pichia norvegensis [15] = assay: Antifungal activity against Candida norvegensis assessed as percent susceptible isolates at 1 ug/disc by CLSI M44-A disk diffusion method
Kluyveromyces marxianus [16] = assay: Antifungal activity against Candida kefyr assessed as percent dose dependent percent susceptible isolates at 1 ug/disc by CLSI M44-A disk diffusion method; assay type: functional; procedure, shortened: as §1
Pichia kudriavzevii [17] = assay: Antifungal activity against Candida krusei assessed as percent resistant isolates at 1 ug/disc by CLSI M44-A disk diffusion method; assay type: functional; procedure, shortened: as §1
Candida = assay: Antifungal activity against Candida sp. by reference dilution method; assay type: functional
Nakaseomyces glabratus [18] = assay: Antifungal activity against Candida glabrata assessed as percent susceptible isolates at 1 ug/disc by CLSI M44-A disk diffusion method; assay type: functional; procedure, shortened: as §1
Pichia norvegensis [19] = assay: Antifungal activity against Candida norvegensis by reference dilution method; assay type: functional
Candida tropicalis [20] = assay: Antifungal activity against Candida tropicalis by reference dilution method; assay type: functional
Candida tropicalis [21] = assay: Antifungal activity against Candida tropicalis assessed as percent resistant isolates at 1 ug/disc by CLSI M44-A disk diffusion method; assay type: functional; procedure, shortened: as §1
Candida albicans [22] = assay: Antifungal activity against Candida albicans assessed as percent susceptible isolates at 1 ug/disc by CLSI M44-A disk diffusion method; assay type: functional; procedure, shortened: as §1
Nakaseomyces glabratus [23] = assay: Antifungal activity against Candida glabrata assessed as dose dependent percent susceptible isolates at 1 ug/disc by CLSI M44-A disk diffusion method; assay type: functional; procedure, shortened: as §1
Kluyveromyces marxianus [24] = assay: Antifungal activity against Candida kefyr by reference dilution method; assay type: functional
[25] = Antifungal activity against Candida holmii assessed as percent susceptible isolates at 1 ug/disc by CLSI M44-A disk diffusion method; assay type: functional; settings: Kazachstania exigua; procedure, shortened: as §1

C[C@@H](c1ncncc1F)[C@](O)(Cn1cncn1)c1ccc(F)cc1F [VORICONAZOLE]
Activity (Candida tropicalis [1]): 90%
Activity (Cyberlindnera jadinii): 100%
MIC50 (Candida albicans [2]): 0.06 mg/L (≈ 0.172 µM)
MIC90 (Candida albicans [2]): 0.12 mg/L (≈ 0.344 µM)
Activity (Nakaseomyces glabratus [3]): 11%
Activity [4]: 100%
Activity (Pichia norvegensis [5]): 7%
Activity (Candida tropicalis [6]): 3%
Activity (Pichia fermentans): 100%
MIC50 (Nakaseomyces glabratus [7]): 0.25 mg/L (≈ 0.716 µM)
MIC90 (Nakaseomyces glabratus [7]): 4 mg/L (≈ 11.5 µM)
Activity (Kluyveromyces marxianus [8]): 96%
Activity [9]: 100%
Activity ([Candida] intermedia): 100%
Activity (Clavispora lusitaniae): 100%
Activity (Diutina rugosa): 100%
MIC50 (Candida parapsilosis [10]): 0.06 mg/L (≈ 0.172 µM)
MIC90 (Candida parapsilosis [10]): 0.12 mg/L (≈ 0.344 µM)
Activity (Pichia kudriavzevii [11]): 92%
Activity (Candida parapsilosis [12]): 100%
MIC50 (Pichia kudriavzevii [13]): 0.5 mg/L (≈ 1.43 µM)
MIC90 (Pichia kudriavzevii [13]): 2 mg/L (≈ 5.73 µM)
Activity (Pichia kudriavzevii [14]): 4%
Activity (Pichia norvegensis [15]): 93%
Activity (Kluyveromyces marxianus [16]): 4%
Activity (Pichia kudriavzevii [17]): 4%
MIC50 (Candida): 0.06 mg/L (≈ 0.172 µM)
MIC90 (Candida): 1 mg/L (≈ 2.86 µM)
Activity (Nakaseomyces glabratus [18]): 87%
MIC50 (Pichia norvegensis [19]): 0.25 mg/L (≈ 0.716 µM)
MIC90 (Pichia norvegensis [19]): 1 mg/L (≈ 2.86 µM)
MIC50 (Candida tropicalis [20]): 0.12 mg/L (≈ 0.344 µM)
MIC90 (Candida tropicalis [20]): 2 mg/L (≈ 5.73 µM)
Activity (Candida tropicalis [21]): 7%
Activity (Candida albicans [22]): 99.8%
Activity (Nakaseomyces glabratus [23]): 3%
MIC (Kluyveromyces marxianus [24]): 0.008 mg/L (≈ 0.0229 µM)
MIC50 (Kluyveromyces marxianus [24]): 0.01 mg/L (≈ 0.0286 µM)
MIC90 (Kluyveromyces marxianus [24]): 0.06 mg/L (≈ 0.172 µM)
Activity [25]: 100%
